Rows were chosen to be rich in hits. Some 4.2% of all compounds tested hit in one or more screens of this group.
KCNQ1 pot = potentiates or activates the human KCNQ1 potassium channel. AID 2648. CHO-K1 KCNQ1, thallium flux FluxOR fluorescence; active compounds read high. B-score at 10 µM. 310,000 compounds, 0.35% hits;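 active means fluorescence ratio B-score, a plate-corrected score, at least three library SD, with initial intensity B-score within 5 SD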
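Schedule – 37 °C overnight plating, 90-min dark dye load, 20-min compound pretreatment · System – stable KCNQ1 CHO-K1 line · Probe or stimulus – thallium- and potassium-containing depolarizing buffer · Measured by – kinetic FluxOR fluorescence, 10 s baseline plus 110 s post-stimulus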
KCNQ1 inh = human KCNQ1 channel inhibition. P51787. CHO-K1 KCNQ1, FluxOR thallium flux fluorescence; active compounds read high. B-score at 10 µM. 310,000 compounds, 1.3% hits. AID 2642;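 active means compounds whose thallium flux B-score, printed positive for inhibition, exceeds three library SD while starting fluorescence stays within three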;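 further: channel opened by potassium depolarization with thallium stimulus after 20 min compound exposure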
AI-2 QS modul = modulators of Vibrio harveyi AI-2 quorum sensing system | Vibrio harveyi JMH597 AI-2 luminescence/OD600 ratio, 9 h; active compounds read low; strain lacks LuxN and CqsS sensors; 0 = neutral-control median | activity change, % at 7.5 µM | 300,000 compounds, 0.4% hits | AID 2094; in the data active means activity change below about -75%, passing the limit was not always enough;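 further: luminescence divided by OD600 gain over 9 h not by final OD600 alone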
Mot1-301 SUMO = inhibitors of SUMOylation pathway: yeast Mot1-301 growth rescue | S. cerevisiae Mot1-301 growth rescue, ATP luminescence, 38.5C; percent above DMSO median, 100 means doubled | 320,000 compounds, 1% hits | growth rescue, % at 18.8 µM;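 active means every valid replicate shows activation above 250% relative to neutral control wells; inactive means the rest, any valid replicate at or below 250%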;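 further: OY570 slx delta 5 strain wells were the positive control but not used for scaling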
hERG protect = shields human hERG channel from block by proarrhythmic agents; AID 1511; CHO-hERG, FluxOR thallium flux, dofetilide IC70 present; 310,000 compounds, 0.51% hits; activation (rescue from dofetilide block), less the hit threshold, % at 10 µM;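 active means activation above the mean of controls blocked by dofetilide plus 5 SD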;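 further: thallium influx through hERG after potassium depolarization seen as dye fluorescence rise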
Cl transport mod = modulates chloride dependent transport by human KCC2. Q9H2X9. KCC2 cells, thallium flux FluoZin-2 fluorescence. B-score of Tl+ flux slope (higher = more flux/activation; lower = inhibition) at 10 µM. 190,000 compounds, 2.2% hits. AID 1456;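 active means thallium flux slope and its plate-corrected score both differing from the plate sample mean at a set confidence after two filtering rounds, in either direction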;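 further: slope of fluorescence scaled to starting intensity during 10 to 20 s after thallium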
Target sequence (Q9H2X9 whole entry, looked up): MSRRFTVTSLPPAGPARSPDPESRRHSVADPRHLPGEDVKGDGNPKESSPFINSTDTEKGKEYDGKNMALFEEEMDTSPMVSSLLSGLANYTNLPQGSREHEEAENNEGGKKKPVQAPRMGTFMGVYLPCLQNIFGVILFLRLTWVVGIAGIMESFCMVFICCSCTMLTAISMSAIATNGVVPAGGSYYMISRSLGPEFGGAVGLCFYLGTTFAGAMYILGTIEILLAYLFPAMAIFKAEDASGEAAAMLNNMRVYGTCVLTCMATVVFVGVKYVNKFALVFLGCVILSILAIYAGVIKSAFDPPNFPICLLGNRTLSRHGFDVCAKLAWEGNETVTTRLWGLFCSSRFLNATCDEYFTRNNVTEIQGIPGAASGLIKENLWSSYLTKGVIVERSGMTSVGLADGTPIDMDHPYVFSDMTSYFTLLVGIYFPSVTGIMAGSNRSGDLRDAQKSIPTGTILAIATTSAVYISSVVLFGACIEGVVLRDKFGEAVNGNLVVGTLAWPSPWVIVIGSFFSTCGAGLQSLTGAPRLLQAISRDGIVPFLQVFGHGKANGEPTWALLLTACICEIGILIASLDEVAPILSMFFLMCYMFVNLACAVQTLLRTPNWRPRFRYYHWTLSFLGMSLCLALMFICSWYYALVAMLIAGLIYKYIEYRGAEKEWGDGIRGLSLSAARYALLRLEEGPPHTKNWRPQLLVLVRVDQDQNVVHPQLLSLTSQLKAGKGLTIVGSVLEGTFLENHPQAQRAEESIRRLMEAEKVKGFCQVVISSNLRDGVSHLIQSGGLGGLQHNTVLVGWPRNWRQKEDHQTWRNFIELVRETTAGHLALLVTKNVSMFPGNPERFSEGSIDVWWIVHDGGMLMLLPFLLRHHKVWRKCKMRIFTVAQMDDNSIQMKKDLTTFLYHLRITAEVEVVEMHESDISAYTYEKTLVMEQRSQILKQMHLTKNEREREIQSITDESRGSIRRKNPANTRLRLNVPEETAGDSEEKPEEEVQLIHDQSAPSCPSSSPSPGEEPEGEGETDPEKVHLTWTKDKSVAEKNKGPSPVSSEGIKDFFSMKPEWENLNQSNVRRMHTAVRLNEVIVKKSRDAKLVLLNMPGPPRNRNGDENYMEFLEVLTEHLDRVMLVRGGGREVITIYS
Yeast Mot1 SUMO = inhibits SUMO pathway, affecting Mot1-301 yeast growth; S. cerevisiae Mot1-301 galactose growth, ATP luminescence, 24 h; -100 = growth of slx-deleted rescue strain; AID 493004; shares compounds with Mot1-301 SUMO; growth activity, percent, % at 42 µM; 2,300 tested, under 10 active;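 active means Signal drops as the depositor expects, and the fitted half-maximal dose is no more than ten times the top valid tested dose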;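 further: more negative values mean stronger growth rescue toward the control strain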
* marks the source's active call; other numbers are inactive results; i = inactive; x = no result shown; + = active, no number.

SMILES | KCNQ1 pot | KCNQ1 inh | AI-2 QS modul | Mot1-301 SUMO | hERG protect | Cl transport mod | Yeast Mot1 SUMO
Cc1nc(N(C)Cc2ccccc2)c2nnn(Cc3ccccc3)c2n1 | i | i | 4 | -12 | -14 | x | x
N#CC1=C(N)Nc2ncnn2C1c1ccc([N+](=O)[O-])cc1 (stereo not given) | i | i | 10 | 599* | -11 | -0.3 | 0
O=C(NC1CCCC1)c1cc2nc(-c3ccccc3)cc(-c3ccccc3)n2n1 | i | i | -2 | -12 | -9 | -0.62 | x
O=S(=O)(NCc1cccc(C(F)(F)F)c1)NCc1ccccc1F | i | i | 13 | + | -4 | -1 | 1
CCOC(=O)N1CCC(NS(=O)(=O)c2ccc(NC(C)=O)c(Cl)c2)CC1 | i | i | 9 | 6 | -8 | x | x
CC(C)C(O)(c1ccccc1)C(CN1CCOCC1)c1ccccc1 (stereo not given) | i | i | -3 | -10 | -8 | x | x
Cc1cnc(C(=O)OC(C(=O)c2c[nH]c3ccccc23)c2ccccc2)cn1 (stereo not given) | i | i | x | 533* | -7 | x | 0
CCCOc1ccc(N2C(=O)CC(N3CCC(C(=O)OCC)CC3)C2=O)cc1 (stereo not given) | i | i | 21 | 772* | -8 | 0.32 | 0
Nc1c(C(=O)O)sc2nc(-c3ccccc3)cc(-c3ccccc3)c12 | i | i | 11 | -1 | -19 | 0.42 | x
COc1cccc(C(=O)Nc2ccc(C)cc2)c1 | i | i | 37 | -14 | -14 | x | x
Cc1ccc(-c2cc(-c3ccc(F)cc3)nc(N)c2C#N)o1 | i | i | 5 | -9 | -13 | 2.2 | x
COc1ccc2c(c1)OC[C@H]1[C@H]2N2C(=O)c3cc(C)ccc3NC(=O)[C@@]2(C)[C@H]1c1ccccc1 | x | x | x | + | x | x | 0
O=C(CN1C(=O)NC2(CCCC2)C1=O)Nc1ccc(Cl)c(C(F)(F)F)c1 | i | i | 12 | 110 | 1 | x | x
CCOc1ccc(C)cc1S(=O)(=O)n1nc(C)cc1C | i | i | 21 | 477* | -5 | -0.12 | 0
COc1cc(CNCCSc2nnnn2C)cc(OC)c1OC | i | i | 31 | -5 | -4 | x | x
O=C(NCCCCNC(=O)c1ccc(Cl)s1)c1ccc(Cl)s1 | i | i | 15 | 226 | -6 | 0.2 | x
COc1ccccc1CNC(=O)COC(=O)c1cccc(-n2cnnn2)c1 | x | x | x | -9 | x | x | x
C=CCN(CC(O)c1cccc([N+](=O)[O-])c1)C(C)CCc1ccccc1 (stereo not given) | i | i | 17 | -1 | -16 | -0.25 | x
O=C(Nc1ccccn1)c1ccc(Cl)c(S(=O)(=O)N2CCc3ccccc32)c1 | x | x | x | -8 | x | x | x
CC(NC(=S)Nc1ccc(F)cc1)c1ccccc1 (stereo not given) | i | i | 17 | -17 | -2 | x | x
Cc1ccc(S(=O)(=O)N2CCCC2C(=O)NCCc2ccccc2)cc1 (stereo not given) | i | i | -1 | 471* | -14 | -0.0084 | 0
O=C(NNC(=O)c1csc(N2CCOCC2)n1)c1ccc(Cl)nc1 | i | i | x | 452* | -4 | x | 0
CCOc1ncccc1-c1nc(-c2cccs2)no1 | i | i | 9 | 916* | -1 | x | 0
Cn1cnnc1SCC(=O)NC1CC1 | x | x | x | -8 | x | x | x
CS(=O)(=O)N(CC(=O)N1CCCC1)c1cccc(Cl)c1Cl | i | i | 17 | 530* | -1 | x | 0
CC1(C)C(C=C(Cl)Cl)C1C(=O)N/N=C/c1ccccc1F (stereo not given) | i | i | -2 | 14 | -13 | x | x

High-throughput results as filed in PubChem.
